Among all 370,000 compounds or so, about 1,200 (0.32%) were called active.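 How the source made its calls: active means inhibition above the mean of all tested compounds plus 3 SD, set per campaign (cut at about 25% in these data); inactive means the rest.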 Only a selection was taken, and actives are over-represented in it overall.

Sequence of Tyrosyl-DNA phosphodiesterase 2 (Homo sapiens) (O95551 whole entry, looked up): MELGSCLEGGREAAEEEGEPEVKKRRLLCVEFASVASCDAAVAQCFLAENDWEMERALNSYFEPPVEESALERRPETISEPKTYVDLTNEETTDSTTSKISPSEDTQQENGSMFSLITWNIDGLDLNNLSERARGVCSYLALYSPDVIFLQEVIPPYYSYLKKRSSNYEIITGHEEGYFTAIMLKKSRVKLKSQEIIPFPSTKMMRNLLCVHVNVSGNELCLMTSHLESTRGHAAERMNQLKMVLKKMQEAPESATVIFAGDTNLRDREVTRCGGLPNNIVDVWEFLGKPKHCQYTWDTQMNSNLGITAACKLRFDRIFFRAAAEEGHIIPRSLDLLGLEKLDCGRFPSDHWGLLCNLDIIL

The test addresses Tyrosyl-DNA phosphodiesterase 2 (Homo sapiens) (UniProt O95551). Nature of the test: human TDP2 enzyme inhibitors, primary screen, biochemical, epi absorbance, recombinant enzyme (AID 720702).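 Further: 0% = DMSO with enzyme and 100% = buffer with substrate but no TDP2.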 The note with it: recombinant TDP2, T5PNP hydrolysis, p-nitrophenol absorbance 415 nm; at 12.8 µM; stronger effect = higher value. The essentials: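 Assay system: Recombinant human TDP2 | Quantity: 120 nM TDP2 per well | Incubation: 2 h at 37 °C | Signal: Epi absorbance | Evaluation: Percent inhibition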
For the molecule `CCC(C)NC1(c2ccccc2)CCCCC1` (stereo not given), the inhibition (as a rule, the change of the read-out against control, counted positive when it falls) is 5% (inactive).

Regarding `O=C1NC(=O)N(Cc2ccco2)C(=O)/C1=C\c1ccc(-c2ccc(F)cc2)o1`, the inhibition was 26.3% (active). `Cc1ccccc1CCC[C@@H](CC1CCCCC1)CN(C)C(=O)Oc1ccccc1`: the inhibition was -0.32% (inactive). The same measure for `CCC(C)n1c(O)c(/C=N/Nc2nc3c(c(=O)n(C)c(=O)n3C)n2C)c(=O)[nH]c1=S` (stereo not given): -0.24% (inactive); for `COc1cc(Cn2c(N)c(C(=O)NCc3ccco3)c3nc4ccccc4nc32)cc(OC)c1OC`: 0.54% (inactive). In the case of `CCOC(=O)c1cccc(C2=C(CNC(=O)c3ccncc3)[C@H]3CC[C@@H](C2)N3Cc2ccccc2)c1`, the inhibition was 4.63% (inactive). The figure for `CC(Cc1cccs1)NCc1ccc(Cl)cc1` (stereo not given) is 4.69% (inactive); for `CCOC(=O)c1c(N)n(Cc2ccccc2)c2nc3ccccc3nc12` it is 82.6% (active); for `Cn1c(C(=O)N2CCC(C(=O)N3CCC4(CC3)OCCO4)CC2)cc2sccc21` it is -4.33% (inactive). The same measure for `N[C@@H](Cc1c[nH]c2ccccc12)c1nnc(SCc2c(F)cccc2Cl)o1`: 5.28% (inactive).

The record behind these values is PubChem BioAssay AID720702 (The Scripps Research Institute Molecular Screening Center, 2013).
